Screening data: PubChem BioAssay, several laboratories
Rad51 HR inh = blocks human Rad51 in homologous recombination | hit rate 0.085% among 200,000 | hRad51 DNA strand exchange, fluorescence dequenching | AID 1385 | Q06609 | inhibition, % at 10 µM;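 active means inhibition above 40% at the single screening dose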;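 further: 0% = DMSO control wells and 100% = blanks with heterologous ssDNA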
Target sequence (Q06609 whole entry, looked up): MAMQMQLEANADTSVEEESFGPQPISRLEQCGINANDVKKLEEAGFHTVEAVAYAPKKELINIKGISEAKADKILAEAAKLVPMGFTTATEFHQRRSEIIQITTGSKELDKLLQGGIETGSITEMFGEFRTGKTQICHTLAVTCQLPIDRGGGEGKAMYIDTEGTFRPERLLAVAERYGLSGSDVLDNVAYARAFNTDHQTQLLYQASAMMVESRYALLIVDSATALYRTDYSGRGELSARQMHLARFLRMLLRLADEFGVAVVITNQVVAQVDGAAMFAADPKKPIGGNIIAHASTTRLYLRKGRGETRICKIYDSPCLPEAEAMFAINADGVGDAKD
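Read-out basis: percent inhibition relative to plate controls and blanks / Assay system: human Rad51 nucleoprotein filaments preassembled on unlabelled ssDNA / Timing: filaments 15 min 37 °C, then compound 30 min / Control set: per-plate controls and blanks / Technique: fluorescence dequenching at 485/520 nm / Compound: 10 µM final, single point / Also added: Fluorescein- and BHQ1-tagged 47-mer duplex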
Arbovirus anti = antivirals against arbovirus infection. hit rate 0.37% among 200,000. inhibition, % at 10 µM. arbovirus infection cell-based antiviral screen; in the data active means inhibition above about 30%
Yeast lifespan up = extends the lifespan of yeast. hit rate 0.68% among 130,000. inhibition of the nicotinamide effect, % at 10 µM. S. cerevisiae growth with nicotinamide, OD615; deaD strain in restrictive glucose medium. AID 775;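 active means inhibition above a set limit, placed 3 SD over the median of all compounds, cut at about 26% in these data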;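 further: 0% = nicotinamide-treated wells and 100% = cells grown without nicotinamide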
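Assay system: DeaD-strain S. cerevisiae. Medium: CSMM-D glucose medium, restrictive. Reagent: nicotinamide, 1.5 mM, co-present with compound. Compound: 10 µM single point, 0.25% DMSO. Schedule: culture preincubation 4 h, compound exposure 48 h, both 30 °C. Detection: absorbance at 615 nm.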
Efa HMGR inh = E. faecalis class II HMG-CoA reductase inhibition; purified E. faecalis HMGR, NADPH absorbance 340 nm kinetic; inhibition, % at 10 µM; hit rate 0.41% among 190,000; AID 1066;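 active means inhibition above a set limit, the median over all tested compounds plus 3 SD, cut at about 9.5% in these data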;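 further: enzyme runs in reverse so mevalonate oxidation gives rising NADPH absorbance; 0% = complete reaction with DMSO and 100% = background rate lacking mevalonate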
BB579 growth dn = yeast BB579 growth reduction in restrictive medium; S. cerevisiae BB579 growth, OD615, 48 h; inhibition, % at 10 µM; hit rate 0.51% among 140,000;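 active means inhibition above a set limit, 3 SD over the mean compound inhibition, cut at about 44% in these data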
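Assay system: S. cerevisiae DeaD strain BB579 yeast. Medium: CSMM-D restrictive synthetic medium containing dextrose (glucose). Times: 4 h cell preincubation, 48 h compound exposure, 30 °C humidified. Signal: OD615 turbidity measurement. Benchmarks: positive control amphotericin B 10 µg/mL.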
Measles CPE = protection of cells from measles virus; AID 841; Measles virus-infected cells, CPE protection, absorbance; protection (pct of control), % at 4 µM; hit rate 1.5% among 140,000; in the data active means protection mostly above about 24%, no sharp cut-off; inactive means mostly below about 26%
Active calls of the source: *; i = inactive; / = not tested or not shown. Only some compounds are listed: those with a hit (about 2.4% of all), similar ones and a draw of the others.

SMILES	Rad51 HR inh	Arbovirus anti	Yeast lifespan up	Efa HMGR inh	BB579 growth dn	Measles CPE
COc1cc2c(cc1OC)N1C(=O)CC(OCC(=O)O)C3C4CC5(CCN5C(=O)C4=O)C2C31 (configuration not stated)	/	-5	/	1	/	/
COC(=O)c1c(SCc2ccc(C#N)cc2)nc(=O)[nH]c1C	4	78*	/	-3	/	/
NC(=O)NC(=O)COC(=O)c1cccc(S(=O)(=O)N2CCCCCC2)c1	46*	/	/	/	/	/
COCCN1C(=O)c2ccc(C(=O)Nc3nccs3)cc2C1=O	1	-2	-4	-3	-45	30*
CCCC(C(=O)O)N1C(=O)/C(=C/c2cccn2C)SC1=S (configuration not stated)	-69	0	27*	-1	-26	12
O=C(Oc1coc(CSc2ncccn2)cc1=O)c1cccs1	5	-7	/	-5	/	/
COc1ccc(S(=O)(=O)N(CC(=O)N2CCN(c3ccccc3)CC2)c2ccccc2)cc1	-1	-1	-2	-1	-18	42*
COC(=O)CN(c1ccc(OC)cc1)S(=O)(=O)c1ccc(OC)c(OC)c1	3	5	-4	-6	-29	18
CC1CC(C)CN(Cc2nc(N)nc(Nc3ccc4ccccc4c3)n2)C1 (configuration not stated)	-5	-19	-3	2	-34	7
CCN(CC)S(=O)(=O)c1ccc(Cl)c(C(=O)NC)c1	3	2	-5	-1	-12	45*
CN(C)CCCN(C(=O)c1cccs1)c1nc(-c2ccccc2)cs1	2	-17	-7	-8	-27	40*
Cc1ccc(NC(=O)Nc2ccc(F)cc2)cc1Cl	-29	12	/	-4	/	/
O=C(COc1cccnc1[N+](=O)[O-])NCCc1ccc(F)cc1	-6	7	/	-5	/	/
N#CC1=C(N)OC2=C(C(=O)CCC2)C1c1ccsc1 (configuration not stated)	-5	2	-5	2	1	4
O=C(CSc1nnc(CNc2cccc(C(F)(F)F)c2)n1Cc1ccco1)NCc1ccco1	12	13	/	-2	-50	17
CC1(C)CC(=O)C2=C(C1)N(c1ccc(F)cc1)C(=O)CC2c1ccsc1 (configuration not stated)	7	1	-2	1	19	6
COc1ccc(N(CC(=O)N2CCN(c3ccccc3)CC2)S(=O)(=O)c2c(C)noc2C)cc1	5	-2	-3	-4	30	41*
COc1cc(NC(=O)CCCC(=O)OCC(F)(F)C(F)F)nc(OC)n1	-1	106*	-13	0	-60	17
O=C(NCc1ccccc1Cl)c1ccccc1CCc1ccccc1	-10	1	32*	2	-29	26
CCN(Cc1cc(=O)n2cc(Cl)c(C)c(Cl)c2n1)Cc1nc2ccccc2c(=O)[nH]1	-10	26	/	10*	/	/
Cc1c(Br)c(C(=O)NCc2cc3cc(Cl)ccc3[nH]2)nn1C	-37	-6	-5	-5	-26	1
O=C1OC(COc2ccc(Br)cc2)CN1c1ccccc1 (configuration not stated)	20	/	/	/	/	/
O=C(NNC(=O)c1cccs1)c1ccc([N+](=O)[O-])cc1	0	35*	/	-4	/	/
CC1(C)Cc2c(sc3nc(N/N=C/c4ccccc4)[nH]c(=O)c23)CO1	15	-9	0	-1	-41	21*
Cc1ccc(NC(=O)COc2ccc(CCO)cc2-n2nc3ccccc3n2)cc1C	16	-21	-1	-3	-26	4
SMILES	Rad51 HR inh	Arbovirus anti	Yeast lifespan up	Efa HMGR inh	BB579 growth dn	Measles CPE
CC(=O)Nc1ccc(OCC(O)Cn2c(C(C)C)nc3ccccc32)cc1 (configuration not stated)	-2	-1	/	11*	/	/
Cc1cccc(S(=O)(=O)c2c(N)n(/N=C/c3ccccc3)c3nc4ccccc4nc23)c1	1	-2	-4	-2	-67	60*
CC(=O)Nc1ccc(N(C(=O)CNC(=O)c2ccco2)C(C(=O)NCc2ccco2)c2ccccc2F)cc1 (configuration not stated)	7	2	/	-4	/	/
CCCCN(CC)C(=O)CSc1nc2c(sc(=S)n2-c2ccc(OCC)cc2)c(=O)[nH]1	-8	47*	/	3	/	/
CCOC(=O)c1ccc(Nc2nnc(C)c3ccccc23)cc1	3	/	/	/	/	/
CC(C)n1nc(C(=O)Nc2nnc(SCc3c(Cl)cccc3Cl)s2)c2ccccc2c1=O	-4	8	-8	2	-83	3
Cc1ccc(O)c(-c2cc(C(=O)Nc3ccc(S(=O)(=O)Nc4nc(C)cc(C)n4)cc3)[nH]n2)c1	-2	35*	9	2	-41	22
Cc1cc2cccc(C)c2nc1SCC(=O)NNC(=O)c1ccco1	6	2	/	14*	/	/
CCn1nc(CC(=O)Nc2nnc(CC(=O)N3CCOCC3)s2)c2ccccc2c1=O	/	1	-13	-6	-29	28*
O=C(COc1c(Br)cc(Br)c2cccnc12)N1CCCCC1	4	-3	/	0	/	/
O=C1OC(c2ccccc2)=NC12CC2c1ccc(Cl)cc1 (configuration not stated)	10	-5	30*	1	1	27
Cc1cc(C=C(C#N)C#N)c(C)n1-c1ccccc1	-5	18	-27	-6	-30	51*
N#Cc1c(C(F)(F)F)cc(-c2cccc(Cl)c2)[nH]c1=O	-2	42*	-13	-7	-4	9
COc1cc(/C=C/C(=O)O)cc(S(=O)(=O)NCCCO)c1OC	8	10	-11	-8	-25	4
CN1CC(=O)N(CC(=O)Nc2cccc(S(=O)(=O)N3CCOCC3)c2)C1=O	29	2	/	0	/	/
O=C(/C(=C/c1ccccc1)n1cncn1)c1ccc(Cl)cc1Cl	/	5	49*	-4	12	11
COCCN(C(=O)CSc1ncc(C(F)(F)F)cc1Cl)c1c(N)n(Cc2ccccc2)c(=O)[nH]c1=O	3	0	/	8	/	/
CCOc1ccc(C(=O)NCC(c2cccs2)N(C)C)cc1OCC (configuration not stated)	-7	12	-1	-6	9	16
CCc1c(C)nc2[nH]nc(NC(=O)C(F)(F)F)n2c1=O	6	6	4	0	5	51*
O=C(Nn1cnnc1)c1csc2ccccc12	-9	4	-9	-4	-28	9
CCOc1ccc(S(=O)(=O)Nc2cccc(C(=O)N3CCN(c4ccc(OC)cc4)CC3)c2)cc1	2	-2	-6	-3	-59	84*
CC(C)Cn1cc(F)c(=O)n(CC(C)C)c1=O	-13	3	/	-3	/	/
O=C(NCCCO)Nc1ccc2nc(-c3ccco3)c(-c3ccco3)nc2c1	/	33*	-6	-7	-14	7
CCOC(=O)c1nn(-c2ccccc2F)c(C)c1C(C)=O	-1	5	-3	9.8*	-33	13
Cc1cc(-c2cccs2)n[nH]1	1	8	-8	-2	9	37*
